By IC50 is commonly meant the concentration at which inhibition is half-maximal.

Assay [1] addresses T1, 3-hydroxy-3-methylglutaryl-coenzyme A reductase (Homo sapiens, UniProt P04035).
T1 sequence (P04035 whole entry): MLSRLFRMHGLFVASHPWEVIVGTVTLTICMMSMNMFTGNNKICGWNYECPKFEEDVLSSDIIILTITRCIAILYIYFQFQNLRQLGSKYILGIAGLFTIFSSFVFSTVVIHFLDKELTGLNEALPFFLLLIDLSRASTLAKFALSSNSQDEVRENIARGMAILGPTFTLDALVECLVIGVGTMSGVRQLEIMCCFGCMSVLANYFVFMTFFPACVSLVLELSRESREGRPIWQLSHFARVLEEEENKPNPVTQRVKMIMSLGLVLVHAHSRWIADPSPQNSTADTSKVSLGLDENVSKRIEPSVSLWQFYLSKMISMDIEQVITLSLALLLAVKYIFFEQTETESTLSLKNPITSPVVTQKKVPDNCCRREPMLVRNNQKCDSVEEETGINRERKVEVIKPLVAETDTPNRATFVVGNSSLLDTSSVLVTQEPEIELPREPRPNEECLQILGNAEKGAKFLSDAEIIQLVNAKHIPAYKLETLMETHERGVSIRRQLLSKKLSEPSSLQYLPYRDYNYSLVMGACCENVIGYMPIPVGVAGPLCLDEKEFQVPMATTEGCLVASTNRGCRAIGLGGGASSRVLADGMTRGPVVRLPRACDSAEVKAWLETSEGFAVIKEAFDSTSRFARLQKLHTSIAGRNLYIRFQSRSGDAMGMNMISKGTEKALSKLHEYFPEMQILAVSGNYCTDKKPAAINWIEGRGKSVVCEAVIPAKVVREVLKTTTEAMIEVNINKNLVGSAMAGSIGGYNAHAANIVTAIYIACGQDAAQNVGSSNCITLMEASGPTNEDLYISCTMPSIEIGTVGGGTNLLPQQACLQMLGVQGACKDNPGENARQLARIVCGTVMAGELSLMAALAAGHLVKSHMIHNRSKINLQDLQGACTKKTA
Description: Inhibition of HMG-CoA reductase (unknown origin). The gist of the method:
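Pig liver microsomal enzyme (about 4 U/mL final), colorimetric. Compounds at 2.5–80 μM final with HMG-CoA (200 μM final) in 0.1 mol/L potassium phosphate pH 7.0 (3.5 mmol/L EDTA, 10 mmol/L DTT, 0.1 g/L BSA). Preincubated 5 min at 37 °C, then NADPH (100 μM final) added for 15 min at 37 °C. A340 read; % inhibition against enzyme-free blanks and compound-free controls.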

The nature of assay [2]: Inhibition of alpha-glucosidase (unknown origin). The arrangement: species or system Homo sapiens. The gist of the method:
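Baker's yeast enzyme with phosphate buffer; absorbance read at 405 nm. Compound-free controls and enzyme-free blanks used. % inhibition = [(ODcontrol − ODcontrol blank) − (ODtest − ODtest blank)]/(ODcontrol − ODcontrol blank) × 100.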

A further assay has as its system K562. Description: Cytotoxicity against human K562 cells by MTT method. The assay is classed as functional, cell-based. As to conditions: Homo sapiens, K562. For orientation: Tetrazolium dyes change colour on reduction, which living cells bring about.
The target in assay [3] is Sucrase-isomaltase, intestinal (Rattus norvegicus, UniProt P23739). In words: Inhibition of sucrase in rat intestinal mucosa pre-incubated for 40 mins using sucrose substrate. Format: tissue-based. The gist of the method: (§1)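 Rat intestinal mucosa powder (1.0 g) was suspended in 3 mL 0.9% saline and sonicated at 4 °C (12 × 30 s), then spun at 10000g, 4 °C, 30 min; the supernatant served as enzyme. Compound in DMSO was mixed with substrate (maltose, sucrose or p-nitrophenyl-α-D-glucopyranoside) in 0.1 M phosphate buffer pH 6.9 and preincubated 40 min. Glucose was read by GOD kit at 550 nm, with blank-corrected percent inhibition.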
Chain of Sucrase-isomaltase, intestinal (P23739 1-1013 limits assumed): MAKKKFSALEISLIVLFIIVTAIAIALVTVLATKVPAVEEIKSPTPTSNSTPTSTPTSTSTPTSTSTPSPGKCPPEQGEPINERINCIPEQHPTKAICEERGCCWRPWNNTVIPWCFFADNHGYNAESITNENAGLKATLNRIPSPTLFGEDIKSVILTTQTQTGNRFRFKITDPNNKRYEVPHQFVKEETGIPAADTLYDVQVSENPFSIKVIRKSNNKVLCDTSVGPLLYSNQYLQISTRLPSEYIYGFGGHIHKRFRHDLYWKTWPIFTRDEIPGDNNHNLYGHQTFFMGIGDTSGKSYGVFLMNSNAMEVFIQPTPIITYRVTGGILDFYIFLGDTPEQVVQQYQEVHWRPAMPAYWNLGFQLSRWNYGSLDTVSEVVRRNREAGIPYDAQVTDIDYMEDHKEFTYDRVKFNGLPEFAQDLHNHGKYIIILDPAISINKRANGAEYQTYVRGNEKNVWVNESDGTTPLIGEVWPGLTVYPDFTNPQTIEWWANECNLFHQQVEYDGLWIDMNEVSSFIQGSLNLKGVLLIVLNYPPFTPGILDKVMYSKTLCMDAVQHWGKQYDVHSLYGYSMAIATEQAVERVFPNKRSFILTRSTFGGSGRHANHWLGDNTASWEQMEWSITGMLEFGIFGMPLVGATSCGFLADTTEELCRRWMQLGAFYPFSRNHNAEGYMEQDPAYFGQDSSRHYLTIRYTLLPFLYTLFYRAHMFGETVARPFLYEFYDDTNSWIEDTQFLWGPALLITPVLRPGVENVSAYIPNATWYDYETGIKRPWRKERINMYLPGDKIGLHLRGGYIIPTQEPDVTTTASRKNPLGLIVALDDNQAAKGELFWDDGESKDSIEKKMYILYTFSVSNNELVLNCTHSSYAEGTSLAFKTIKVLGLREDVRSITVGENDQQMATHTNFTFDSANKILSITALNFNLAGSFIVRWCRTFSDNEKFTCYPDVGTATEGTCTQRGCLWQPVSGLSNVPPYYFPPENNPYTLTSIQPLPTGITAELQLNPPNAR
Chain of Sucrase-isomaltase, intestinal (P23739 1014-1841 limits assumed): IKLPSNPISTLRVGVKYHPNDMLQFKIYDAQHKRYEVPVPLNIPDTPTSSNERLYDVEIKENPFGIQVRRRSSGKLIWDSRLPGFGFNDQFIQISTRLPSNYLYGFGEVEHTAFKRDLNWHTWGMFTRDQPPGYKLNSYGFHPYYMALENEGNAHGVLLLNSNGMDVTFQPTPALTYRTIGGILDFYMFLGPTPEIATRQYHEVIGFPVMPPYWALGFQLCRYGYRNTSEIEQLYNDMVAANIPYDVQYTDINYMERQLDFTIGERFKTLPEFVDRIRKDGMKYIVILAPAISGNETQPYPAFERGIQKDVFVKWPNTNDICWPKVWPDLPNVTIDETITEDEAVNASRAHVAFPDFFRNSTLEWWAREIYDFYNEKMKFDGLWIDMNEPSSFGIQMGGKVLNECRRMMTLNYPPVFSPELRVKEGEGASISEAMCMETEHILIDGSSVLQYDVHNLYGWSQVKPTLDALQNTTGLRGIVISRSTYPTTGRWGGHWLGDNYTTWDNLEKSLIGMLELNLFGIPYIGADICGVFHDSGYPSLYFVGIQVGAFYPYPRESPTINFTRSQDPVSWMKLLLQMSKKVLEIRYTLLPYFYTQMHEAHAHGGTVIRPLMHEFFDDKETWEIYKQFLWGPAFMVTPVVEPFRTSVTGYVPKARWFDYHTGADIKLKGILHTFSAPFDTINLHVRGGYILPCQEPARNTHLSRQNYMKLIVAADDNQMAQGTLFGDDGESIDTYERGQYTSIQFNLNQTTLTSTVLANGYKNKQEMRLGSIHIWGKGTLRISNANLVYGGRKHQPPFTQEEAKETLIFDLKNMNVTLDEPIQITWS

A further assay relates to PC-3. In words: Cytotoxicity against human PC3 cells by MTT method. Format: functional, cell-based. The note with it: Homo sapiens, PC-3.
The nature of assay [4]: Inhibition of Baker's yeast alpha-glucosidase. Set-up: species or system Saccharomyces cerevisiae. The gist of the method:
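Baker's yeast α-glucosidase assay read by absorbance at 405 nm. Control wells got phosphate buffer instead of compound, and blanks got buffer instead of enzyme. Percent inhibition was calculated from blank-corrected OD of test versus control wells.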

The nature of assay [5]: Inhibition of alpha-glucosidase in rat intestinal mucosa pre-incubated for 40 mins using p-nitrophenyl-alpha-D-glucopyranoside substrate. Format: tissue-based. In short, it runs like this: as §1
The target of assay [6] is T2, 3-hydroxy-3-methylglutaryl-coenzyme A reductase (Sus scrofa, UniProt Q1W675).
T2 sequence (Q1W675 whole entry): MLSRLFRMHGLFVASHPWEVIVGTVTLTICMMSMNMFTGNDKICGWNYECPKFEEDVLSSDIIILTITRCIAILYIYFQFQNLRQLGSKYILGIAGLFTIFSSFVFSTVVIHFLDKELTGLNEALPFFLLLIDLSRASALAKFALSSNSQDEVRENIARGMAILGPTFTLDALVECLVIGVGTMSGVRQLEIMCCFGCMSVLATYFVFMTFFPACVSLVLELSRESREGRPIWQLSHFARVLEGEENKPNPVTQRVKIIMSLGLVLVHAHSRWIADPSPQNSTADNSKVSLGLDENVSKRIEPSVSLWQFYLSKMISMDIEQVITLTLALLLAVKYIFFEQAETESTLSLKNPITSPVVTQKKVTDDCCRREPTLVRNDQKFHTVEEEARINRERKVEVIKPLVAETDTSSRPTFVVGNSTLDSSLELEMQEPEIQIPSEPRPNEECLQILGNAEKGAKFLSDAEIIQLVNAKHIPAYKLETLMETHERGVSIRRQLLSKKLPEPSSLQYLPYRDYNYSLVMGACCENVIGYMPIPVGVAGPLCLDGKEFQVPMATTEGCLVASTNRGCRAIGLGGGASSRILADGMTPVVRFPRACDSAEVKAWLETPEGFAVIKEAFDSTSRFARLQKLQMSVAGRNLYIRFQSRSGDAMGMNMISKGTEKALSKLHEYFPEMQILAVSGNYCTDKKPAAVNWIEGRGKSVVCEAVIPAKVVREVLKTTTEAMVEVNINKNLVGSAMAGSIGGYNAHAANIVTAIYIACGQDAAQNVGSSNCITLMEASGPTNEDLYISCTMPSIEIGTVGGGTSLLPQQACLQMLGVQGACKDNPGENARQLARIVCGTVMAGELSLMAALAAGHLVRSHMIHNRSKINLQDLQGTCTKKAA
Description: Inhibition of pig liver microsomes HMG-CoA reductase incubated for 5 mins in using HMG-CoA and NADPH by colorimetric method. The gist of the method: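 Pig liver microsomal HMG-CoA reductase at about 4 U/mL final, with compound at 2.5–80 μM final and 200 μM HMG-CoA. Buffer was 0.1 mol/L potassium phosphate pH 7.0 with EDTA, dithiothreitol and BSA. After 5 min at 37 °C, 100 μM NADPH was added for 15 min at 37 °C. Absorbance was read at 340 nm, with percent inhibition from blank-corrected OD.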
A general note: Microsomes from liver hold many membrane-bound enzymes, among them those of drug oxidation.

The compound `C/C(=C\CC[C@@H](C)[C@H]1C[C@H](O)[C@@]2(C)C3=CC[C@H]4C(C)(C)C(=O)CC[C@]4(C)C3=CC[C@]12C)C(=O)O` registered a concentration for half-maximal inhibition (IC50) in assay [1] of 21.7 µM.

In turn, `C/C(=C\CC[C@@H](C)[C@H]1CC[C@@]2(C)C3=CC[C@H]4C(C)(C)[C@@H](O)CC[C@]4(C)C3=CC[C@]12C)CO` [GANODEROL B] had an IC50 in assay [2] of 120 µM.

In assay [1], `C/C(=C\CC[C@@H](C)[C@H]1CC[C@@]2(C)C3=C(CC[C@]12C)[C@@]1(C)CC[C@H](O)C(C)(C)[C@@H]1CC3=O)C(=O)O` yielded an IC50 of 22.3 µM.

For the compound `CC(C)=CCC/C(C)=C/CC/C(=C\Cc1cc(O)ccc1O)C(=O)O[C@@H](CC[C@@H](C)[C@H]1CC[C@@]2(C)C3=CC[C@H]4C(C)(C)C(=O)CC[C@]4(C)C3=CC[C@]12C)[C@](C)(O)CO`, the concentration for half-maximal inhibition (IC50) in the assay on K562 is 104 µM; in assay [3], > 50 µM; in the assay with PC-3 it was > 200 µM; in assay [4] it was > 50 µM; in assay [5] it was > 50 µM; in assay [6], > 100 µM.

`CC(C)=CCC/C(C)=C/CC/C(=C/Cc1cc(O)ccc1O)C(=O)O[C@@H](CC[C@@H](C)[C@H]1CC[C@@]2(C)C3=CC[C@H]4C(C)(C)C(=O)CC[C@]4(C)C3=CC[C@]12C)[C@](C)(O)CO`: the IC50 is 48.4 µM in the assay with K562; 22.5 µM in assay [3]; 14.4 µM in the assay on PC-3; 2.5 µM in assay [4]; 8.1 µM in assay [5]; 24.1 µM in assay [6].

`CC(C)=CCC/C(C)=C/CC/C(=C/Cc1cc(O)ccc1O)C(=O)OC[C@@](C)(O)[C@@H](O)CC[C@@H](C)[C@H]1CC[C@@]2(C)C3=CC[C@H]4C(C)(C)C(=O)CC[C@]4(C)C3=CC[C@]12C`: the IC50 in the assay on K562 worked out at 48.6 µM; in assay [3] it was 8.4 µM; in the assay with PC-3, 58.4 µM; in assay [4], 13.6 µM; in assay [5] it was 1.5 µM; in assay [6], 18.9 µM.

On to `CC(C)=CCC/C(C)=C/CC/C(=C/Cc1cc(O)ccc1O)C(=O)OC[C@@](C)(O)[C@@H](O)CC[C@@H](C)[C@H]1CC[C@@]2(C)C3=C(CC[C@]12C)[C@@]1(C)CCC(=O)C(C)(C)[C@@H]1CC3=O`, for which the IC50 was 10.7 µM in the assay on K562; 18.5 µM in assay [3]; 10.8 µM in the assay with PC-3; 5.9 µM in assay [4]; 9.3 µM in assay [5]; > 100 µM in assay [6].

The record behind these values is ChEMBL document CHEMBL3593234, “Lanostane Triterpenes from the Tibetan Medicinal Mushroom Ganoderma leucocontextum and Their Inhibitory Effects on HMG-CoA Reductase and α-Glucosidase” (J Nat Prod, 2015).
